Source: ChEMBL document CHEMBL1122536, “Novel pyrimidine and 1,3,5-triazine hypolipidemic agents” (J Med Chem, 1984)
Values joined by “and” are separate entries in the source; they are usually repeats but may differ in a detail not shown here. Equal values may be shown once.

Tests used:
[1] = tested on: Rattus norvegicus; test: Hypolipidemic activity was assessed inVariation of the enoyl-CoA oxide (umol/min mg) in F 344 rats at 20 mg/kg
[2] = tested on: Rattus norvegicus; test: Hypolipidemic activity was assessed by measuring cholesterol in Sprague-Dawley male rats at 50 mg/kg; assay type: functional
Outline: (§1)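 Male Sprague-Dawley rats (185-g mean bodyweight) on a normal diet were dosed orally for 4 consecutive days at 50 mg/kg or 200 mg/kg. They were fasted 18 h, and blood was drawn from the abdominal aorta 24 h after the last dose. Serum total cholesterol, triglycerides (mg/100 mL) and lipoprotein α-cholesterol (% of total cholesterol) were measured. Groups of 10–40 rats were compared with controls by Student's t test.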

[3] = tested on: Rattus norvegicus; test: Hyperlipidemic activity was assessed by measuring liver weight in Sprague-Dawley male rats at 50 mg/kg; assay type: functional
Outline: (§2)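 Sprague-Dawley rats were fed the hyperlipidemic Nath's diet for 15 days and dosed orally at 50 or 200 mg/kg, or at 6.25, 12.5 and 25 mg/kg on a diet with 0.5% cholesterol and cholic acid. After an 18-h fast they were killed on day 16, 24 h after the last dose. Serum total cholesterol and triglycerides were assayed, and liver weight was expressed per 100 g bodyweight. Groups were compared with Nath's-diet controls by Student's t test.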

[4] = tested on: Rattus norvegicus; test: Hypolipidemic activity was assessed in variation of the liver enzyme catalase was expressed as units per mg of protein in F 344 rats at 20 mg/kg
[5] = tested on: Rattus norvegicus; test: Hyperlipidemic activity was assessed by measuring cholesterol in Sprague-Dawley male rats at 50 mg/kg; assay type: functional
Outline: as §2

[6] = tested on: Rattus norvegicus; test: Hypolipidemic activity was assessed by measuring body weight in F 344 rats at 20 mg/kg
[7] = tested on: Rattus norvegicus; test: Hyperlipidemic activity was assessed by measuring triglycerides in Sprague-Dawley male rats at 50 mg/kg; assay type: functional
Outline: as §2

[8] = tested on: Rattus norvegicus; test: Hypolipidemic activity was assessed in Variation of the carnitine acetyl transferase was expressed as units per mg of protein in F 344 rats at 20 mg/kg
[9] = tested on: Rattus norvegicus; test: Hypolipidemic activity was assessed in variation of palmitoyl-CoA oxide (umol/min mg) in F 344 rats at 20 mg/kg
[10] = tested on: Rattus norvegicus; test: Hypolipidemic activity was assessed by measuring liver weight in Sprague-Dawley male rats at 50 mg/kg; assay type: functional
[11] = tested on: Rattus norvegicus; test: Hypolipidemic activity was assessed by measuring triglycerides in Sprague-Dawley male rats at 50 mg/kg; assay type: functional
Outline: as §1

[12] = Evaluated for the dose that causes 50 % lethality in Sprague-Dawley male rats; assay type: ADME, organism-based; details: rat, in vivo
[13] = tested on: Rattus norvegicus; test: Hypolipidemic activity was assessed by measuring alpha-cholesterol in Sprague-Dawley male rats at 50 mg/kg; assay type: functional
Outline: as §1

[14] = tested on: Rattus norvegicus; test: Hypolipidemic activity was assessed by measuring cholesterol in Sprague-Dawley male rats at 200 mg/kg; assay type: functional
Outline: as §1

[15] = tested on: Rattus norvegicus; test: Hypolipidemic activity was assessed by measuring alpha-cholesterol in Sprague-Dawley male rats at 200 mg/kg; assay type: functional
Outline: as §1

[16] = (§3) Compound was evaluated for the dose that causes […] in Sprague-Dawley male rats; assay type: ADME, organism-based; details: rat, in vivo
[17] = tested on: Rattus norvegicus; test: Hypolipidemic activity was assessed by measuring triglycerides in Sprague-Dawley male rats at 200 mg/kg; assay type: functional
Outline: as §1

[18] = organism: Rattus norvegicus; test: as §3; assay type: functional
[19] = organism: Rattus norvegicus; test: Compound dose that causes […] in Sprague-Dawley male rats; assay type: functional
[20] = tested on: Rattus norvegicus; test: Hypolipidemic activity was assessed in Variation of the liver enzyme catalase was expressed as units per mg of protein in F 344 rats at 20 mg/kg
[21] = tested on: Rattus norvegicus; test: Hyperlipidemic activity was assessed by measuring liver weight in Sprague-Dawley male rats at 25 mg/kg; assay type: functional
Outline: as §2

[22] = tested on: Rattus norvegicus; test: Hyperlipidemic activity was assessed by measuring liver weight in Sprague-Dawley male rats at 6.25 mg/kg; assay type: functional
Outline: as §2

[23] = tested on: Rattus norvegicus; test: Hyperlipidemic activity was assessed by measuring cholesterol in Sprague-Dawley male rats at 25 mg/kg; assay type: functional
Outline: as §2

[24] = tested on: Rattus norvegicus; test: Hyperlipidemic activity was assessed in variation of palmitoyl-CoA oxide (umol/min mg) in F 344 rats at 20 mg/kg.
[25] = tested on: Rattus norvegicus; test: Hyperlipidemic activity was assessed by measuring triglycerides in Sprague-Dawley male rats at 25 mg/kg; assay type: functional
Outline: as §2

[26] = tested on: Rattus norvegicus; test: Hyperlipidemic activity was assessed by measuring cholesterol in Sprague-Dawley male rats at 6.25 mg/kg; assay type: functional
Outline: as §2

[27] = tested on: Rattus norvegicus; test: Hyperlipidemic activity was assessed by measuring triglycerides in Sprague-Dawley male rats at 6.25 mg/kg; assay type: functional
Outline: as §2

[28] = tested on: Rattus norvegicus; test: Hyperlipidemic activity was assessed by measuring cholesterol in Sprague-Dawley male rats at 12.5 mg/kg; assay type: functional
Outline: as §2

[29] = tested on: Rattus norvegicus; test: Hyperlipidemic activity was assessed by measuring liver weight in Sprague-Dawley male rats at 12.5 mg/kg; assay type: functional
Outline: as §2

[30] = tested on: Rattus norvegicus; test: Hypolipidemic activity was assessed inVariation of the enoyl-CoA oxide (umol/min mg) in F 344 rats at 20 mg/kg.
[31] = tested on: Rattus norvegicus; test: Hyperlipidemic activity was assessed by measuring triglycerides in Sprague-Dawley male rats at 12.50 mg/kg; assay type: functional; details: dose 12.5 mg/kg
Outline: as §2

[32] = tested on: Rattus norvegicus; test: Hypolipidemic activity was assessed in Variation of the liver enzyme catalase was expressed as units per mg of protein in F 344 rats at 20 mg/kg; remark: listed apart in the source
[33] = tested on: Rattus norvegicus; test: Hyperlipidemic activity was assessed by measuring triglycerides in Sprague-Dawley male rats at 200 mg/kg; assay type: functional
Outline: as §2

[34] = tested on: Rattus norvegicus; test: Hypolipidemic activity was assessed in Variation of the liver enzyme catalase was expressed as units per mg of protein. in F 344 rats at 20 mg/kg
[35] = tested on: Rattus norvegicus; test: Hypolipidemic activity was assessed in Variation of palmitoyl-CoA oxide (umol/min mg) in F 344 rats at 20 mg/kg
[36] = tested on: Rattus norvegicus; test: Hypolipidemic activity was assessed in Variation of the enoyl-CoA oxide (umol/min mg) in F 344 rats at 20 mg/kg
[37] = tested on: Rattus norvegicus; test: Hypolipidemic activity was assessed by measuring liver weight in Sprague-Dawley male rats at 200 mg/kg; assay type: functional
Outline: as §2

[38] = tested on: Rattus norvegicus; test: Hyperlipidemic activity was assessed by measuring cholesterol in Sprague-Dawley male rats at 200 mg/kg
[39] = dose 20 mg/kg, in the assay text read “F 344 rats at 20 mg/kg” for “Sprague-Dawley male rats at 50 mg/kg”

Compound | Cholesterol [2] [mg 100ml-1] | Triglycerides [11] [mg/100 mL] | LD50 [12] [mg/kg] | Alpha-cholesterol ([13]; dose 50 mg/kg) | Cholesterol [14] [mg 100ml-1] | Alpha-cholesterol [15] [%] | LD50 [16] [mg/kg] | Triglycerides [17] [mg/100 mL] | also measured
Cc1cccc(Nc2cc(Cl)nc(OCC(=O)O)n2)c1C | <57.3 | < 67.3 | 1080 | <83.8% |  |  |  |  | Enoyl-CoA hydratase [1]: 2.5 µM/min/mg; Liver weight [3]: 6.29 g 100g-1; Catalase [4]: 77 U/mg protein; Cholesterol [5]: <548.8 mg 100ml-1; Body weight [6]: 245 g; Triglycerides [7]: <215.6 mg 100ml-1; Carnitine acetyl transferase [8]: 10 U/mg protein; Palmitoyl-CoA oxid [9]: 0.088 µM/min/mg; Liver weight [10, 39]: 4.5 g (100g of body weight)-1
Cc1cccc(Nc2nc(Cl)nc(N(C)C)n2)c1C |  |  |  |  | 80.8 | 78.6 | < 2000 | < 91.4 | 
CN(C)c1nc(Cl)nc(N(C)C)n1 | 84.8 |  |  | 70% |  |  |  |  | 
CSc1nc(Cl)cc(Nc2cccc(C)c2C)n1 | <54.2 | 106 | 1250 | 72.3% |  |  |  |  | 
Cc1cccc(Oc2cc(Cl)nc(N(C)C)n2)c1C |  |  |  |  | 76.7 | 72.6 | < 2000 | 102 | 
Cc1cccc(N(C)c2cc(Cl)nc(S)n2)c1C |  |  |  |  | 65.8 | 74.4 | 1780 | < 79.1 | 
Cc1cccc(N(C)c2cc(Cl)nc(N(C)C)n2)c1C |  |  |  |  | 63.2 | 90 | < 2500 | 89.8 | 
Cc1cccc(N(C)c2cc(Cl)nc(NCC(=O)O)n2)c1C | <68.4 | < 50 | 995 | 77% |  |  |  |  | 
Cc1cccc(Nc2nc(Cl)nc(OCC(=O)O)n2)c1C |  |  |  |  | 72 | <82.1 | 1180 | < 65.5 | 
CN(C)c1cc(Cl)nc(N(C)C)n1 | <103.7 |  | < 2500 |  |  |  |  |  | Alpha-cholesterol ([13]; dose 200 mg/kg, in the assay text read “200 mg/kg” for “50 mg/kg”): 75.7%
Cc1cccc(Nc2nc(Cl)nc(N(C)CC(=O)O)n2)c1C |  |  |  |  | 76.8 | 79.8 | 1220 | < 74.6 | 
Cc1cccc(Oc2cc(Cl)nc(SCC(=O)O)n2)c1C | <67.7 | < 56.4 | 1290 | 77% |  |  |  |  | 
Cc1cccc(Nc2cc(Cl)nc(S)n2)c1C |  |  | 1840 |  | 76.3 | 73.2 |  | 95.6 | 
Cc1cccc(Oc2cc(Cl)nc(OCC(=O)O)n2)c1C | 67.1 | 91.1 | 1210 | 74% |  |  |  |  | 
CCOc1nc(Nc2cccc(C)c2C)nc(SCC(=O)O)n1 |  |  |  |  | 70.3 | <82.2 |  | < 76.1 | Liver weight [3]: 6.53 g 100g-1; Body weight [6]: 248 g; Cholesterol [18]: 1054.8 mg 100ml-1; Triglycerides [7]: <214.3 mg 100ml-1; LD50 [19]: 1120 mg/kg; Liver weight [10, 39]: 3.1 g (100g of body weight)-1; Catalase [20]: 50 U/mg protein
CCOc1cc(Nc2cccc(C)c2C)nc(SCC(=O)NCCO)n1 | <65.7 | < 64.3 | 2500 | 76.6% |  |  |  |  | Liver weight [3]: 6.85 g 100g-1; Cholesterol [5]: <479.8 mg 100ml-1; Body weight [6]: 192 g; Triglycerides [7]: <206.6 mg 100ml-1; Liver weight [10, 39]: 5.9 g (100g of body weight)-1; Catalase [20]: 67.5 U/mg protein
CCCCCCCCSc1nc(Cl)cc(Nc2cccc(C)c2C)n1 | 63.2 | 96.5 |  | 67.7% |  |  |  |  | 
Cc1cccc(N(C)c2cc(Cl)nc(OCC(=O)O)n2)c1C | 66.4 | < 80.7 | 1070 | 87.2% |  |  |  |  | 
CN(C)c1cc(Cl)nc(SCC(=O)O)n1 |  |  | < 2500 | 81.7% and 72.2% |  |  |  |  | Cholesterol ([2]; 50 mg/kg): <62.5 mg 100ml-1 and <69.4 mg 100ml-1
Cc1cccc(N(C)c2cc(Cl)nc(SCC(=O)O)n2)c1C | 63.5 | < 46.9 | 1010 | 78.6% |  |  |  |  | 
CN(C)c1nc(N)nc(Cl)n1 |  |  |  |  | <105.6 | 85.4 | < 2000 | < 78.2 | 
CN(C)c1nc(N)cc(Cl)n1 |  |  |  |  | 71.4 | <87.4 | < 2500 | < 89.9 | 
Cc1cccc(Nc2cc(Cl)nc(NCC(=O)O)n2)c1C [ARONIXIL] | <63.6 | < 71.6 | 1020 | 76.7% |  |  |  |  | Liver weight [21]: 5.31 g 100g-1; Liver weight [22]: 4.82 g 100g-1; Cholesterol [23]: <215.4 mg 100ml-1; Palmitoyl-CoA oxid [24]: 0.056 µM/min/mg; Triglycerides [25]: 312.1 mg 100ml-1; Cholesterol [26]: 257.4 mg 100ml-1; Body weight [6]: 266 g; Triglycerides [27]: <205.2 mg 100ml-1; Carnitine acetyl transferase [8]: 11 U/mg protein; Liver weight [10, 39]: 4.2 g (100g of body weight)-1; Cholesterol [28]: 264.2 mg 100ml-1; Liver weight [29]: 5.14 g 100g-1; Enoyl-CoA hydratase [30]: 3.7 uM min-1 (mg of protein)-1; Triglycerides [31]: 263.8 mg 100ml-1; Liver catalase [32]: 61 mg of protein
Cc1cccc(Nc2cc(Cl)nc(N(C)C)n2)c1C [LODINIXIL] | 57.8 | 96.5 | < 2500 | 69.6% |  |  |  |  | Triglycerides [33]: <182 mg 100ml-1; Body weight [6]: 268 g; Catalase [34]: 38 U/mg protein; Palmitoyl-CoA oxid [35]: 0.015 µM/min/mg; Enoyl-CoA hydratase [36]: 3.8 µM/min/mg; Liver weight [37]: 5.97 g 100g-1; Carnitine acetyl transferase [8]: 7 U/mg protein; Cholesterol [38]: 771 mg 100ml-1; Liver weight [10, 39]: 3.9 g (100g of body weight)-1
Cc1cccc(Nc2cc(Cl)nc(SCC(=O)O)n2)c1C [PIRINIXIC ACID] |  |  | 1050 | 75.1% |  |  |  |  | Liver weight ([10]; dose 50 mg/kg): 8.23 g 100g-1 and 8.88 g 100g-1
